Here are results for 11 molecules from ChEMBL document CHEMBL1817655, “Tylosema esculentum extractives and their bioactivity” (Bioorg Med Chem, 2011).

Common to all, as to assay type: functional
One experiment relates to Staphylococcus aureus. The experiment can be described thus: Antimicrobial activity against Staphylococcus aureus ATCC 9144 after 24 hrs using thiazoyl blue by agar overlay bioautography method. An outline of the steps: (§1)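 Agar-overlay TLC bioautography. Stock samples (10 mg/mL) were serially diluted to 5.0, 1.0, 0.05 and 0.001 mg/mL, spotted on silica gel TLC plates and dried. Plates were overlaid with Sabouraud dextrose agar seeded with 24-h cultures and run in duplicate. Incubation was 24 h at 37 °C for S. aureus and E. coli, and 25 °C for B. subtilis, P. aeruginosa and C. albicans. Plates were then sprayed with MTT and incubated a further 4 h. MIQ was the lowest loading giving a white inhibition zone.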

The subject of another experiment is Bacillus subtilis. Put plainly: Antimicrobial activity against Bacillus subtilis ATCC 6633 after 24 hrs using thiazoyl blue by agar overlay bioautography method. An outline of the steps:
as §1

For another experiment, the system named is Pseudomonas aeruginosa. The experiment can be described thus: Antimicrobial activity against Pseudomonas aeruginosa NCTC 10332 after 24 hrs using thiazoyl blue by agar overlay bioautography method. An outline of the steps: as §1
The test system of the next experiment is Candida albicans. The experiment can be described thus: Antimicrobial activity against Candida albicans ATCC 10231 after 24 hrs using thiazoyl blue by agar overlay bioautography method. The gist of the method:
as §1

Another experiment deals with Escherichia coli. The experiment can be described thus: Antimicrobial activity against Escherichia coli ATCC 11229 after 24 hrs using thiazoyl blue by agar overlay bioautography method. An outline of the steps:
as §1

The test system of experiment [1] is Radical scavenging activity. The experiment can be described thus: Antioxidant activity assessed as DPPH radical scavenging activity after 30 mins by spectrophotometric analysisic analysis. The gist of the method:
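Methanolic samples (0.005–0.5 mg/mL) were mixed 1:1 by volume with 2% DPPH and incubated in the dark at room temperature. Absorbance at 517 nm was read at 0.5, 1, 3, 6 and 24 h. Percent scavenged = (A_blank − A_sample)/A_blank × 100, with the blank being DPPH without sample. Ascorbic acid served as reference. Run in triplicate.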

Experiment [2] in a line: Antioxidant activity assessed as H2O2 scavenging activity at 12.5 to 250 ug/mL after 30 mins by spectrophotometric analysisic analysis. The gist of the method: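 Hydrogen peroxide (32.7 mM in PBS, pH 7.4; 0.6 mL) was combined with 0.05–1 mL of 1 mg/mL extract or standard (gallic acid, ascorbic acid) and made up to 4 mL with water. A230 was read before and after 30 min. Background correction used buffer without peroxide. Percent scavenged = (A0 − A1)/A0 × 100.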

As usually defined, the EC50 is the concentration that produces a half-maximal response.

Molecules are shown by their SMILES. Converted amounts (≈) assume the structure as drawn.

As to `OC[C@H]1O[C@@](CO)(O[C@H]2O[C@H](CO)[C@@H](O)[C@H](O)[C@H]2O)[C@@H](O)[C@@H]1O` [SUCROSE], the MIC with Staphylococcus aureus, against Bacillus subtilis, against Pseudomonas aeruginosa, in the experiment with Candida albicans and against Escherichia coli was 50 µg throughout.
As for `O=C(O)c1ccc(O)c(O)c1` [PROTOCATECHUIC ACID], the MIC with Staphylococcus aureus, with Bacillus subtilis, against Pseudomonas aeruginosa, in the experiment with Candida albicans and with Escherichia coli was 50 µg throughout.
Consider `O=C1C=C2C=C[C@@H](O)[C@H](O)[C@H]2O1` [GRIFFONILIDE], for which the MIC with Staphylococcus aureus, with Bacillus subtilis, with Pseudomonas aeruginosa, against Candida albicans and against Escherichia coli was 50 µg in each case.
`O=C1O[C@H]([C@@H](O)CO)C(O)=C1O` [ASCORBIC ACID]: the EC50 in experiment [1] came to 41.08 µg/mL (≈ 233 µM). In addition, the Activity in experiment [2] was > 50%.
As to `N#C/C=C1/C=C[C@@H](O)[C@H](O)[C@H]1O[C@@H]1O[C@H](CO)[C@@H](O)[C@H](O)[C@H]1O` [GRIFFONIN], the MIC with Staphylococcus aureus, in the experiment on Bacillus subtilis, in the experiment with Pseudomonas aeruginosa, in the experiment on Candida albicans and with Escherichia coli was 50 µg in each case.
With `CCCCCCCCCCCCCCCCCCCCCC(=O)O` [BEHENIC ACID], the MIC in the experiment with Staphylococcus aureus, against Bacillus subtilis, in the experiment with Pseudomonas aeruginosa, against Candida albicans and with Escherichia coli was 50 µg each time.
Regarding `CC[C@H](CC[C@@H](C)[C@H]1CC[C@H]2[C@@H]3CC=C4C[C@@H](O)CC[C@]4(C)[C@H]3CC[C@]12C)C(C)C` [BETA-SITOSTEROL], the MIC in the experiment with Staphylococcus aureus, against Bacillus subtilis, in the experiment on Pseudomonas aeruginosa, with Candida albicans and against Escherichia coli was 50 µg each time.
Take `O=C(N[C@H](CO)[C@H](O)c1ccc([N+](=O)[O-])cc1)C(Cl)Cl` [CHLORAMPHENICOL]: the MIC against Staphylococcus aureus, in the experiment with Bacillus subtilis, with Pseudomonas aeruginosa, in the experiment on Candida albicans and in the experiment with Escherichia coli was 0.001 µg throughout.
In the case of `CCO[C@@H]1[C@@H](O)[C@H](O)[C@@H](CO)O[C@@H]1O`, the MIC with Staphylococcus aureus, in the experiment with Bacillus subtilis, with Pseudomonas aeruginosa, with Candida albicans and against Escherichia coli was 50 µg each time.
As for `O=C(O)c1cc(O)c(O)c(O)c1` [GALLIC ACID], the EC50 in experiment [1] stood at 1.85 µg/mL (≈ 10.9 µM). In addition, the Activity in experiment [2] is > 50%. Further, the MIC against Staphylococcus aureus, against Bacillus subtilis, against Pseudomonas aeruginosa, against Candida albicans and against Escherichia coli was 50 µg in each case.
In the case of `CCCCCCCC/C=C\CCCCCCCC(=O)O` [OLEIC ACID], the MIC in the experiment on Staphylococcus aureus, in the experiment with Bacillus subtilis, against Pseudomonas aeruginosa, in the experiment with Candida albicans and in the experiment with Escherichia coli was 50 µg throughout.
